Screening results as filed in PubChem.
The list is not random: actives were taken first. Their share in the collection is about 2.9%.
ABHD4 inh: ABHD4 inhibitors, primary screen, biochemical, fluorescence polarization, mouse | inhibition, % at 8.92 µM | purified mABHD4, FP-Rh probe fluorescence polarization | AID 720543, 2013 | 370,000 compounds, 0.54% hits | (Lyso)-N-acylphosphatidylethanolamine lipase (Mus musculus), Q8VD66;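 active = inhibition exceeding the mean over every tested compound plus 3 SD, cut at about 30% in these data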;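 also: 0% = plate median of compound wells and 100% = S159A mutant with DMSO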
Target sequence (Q8VD66 whole entry, looked up): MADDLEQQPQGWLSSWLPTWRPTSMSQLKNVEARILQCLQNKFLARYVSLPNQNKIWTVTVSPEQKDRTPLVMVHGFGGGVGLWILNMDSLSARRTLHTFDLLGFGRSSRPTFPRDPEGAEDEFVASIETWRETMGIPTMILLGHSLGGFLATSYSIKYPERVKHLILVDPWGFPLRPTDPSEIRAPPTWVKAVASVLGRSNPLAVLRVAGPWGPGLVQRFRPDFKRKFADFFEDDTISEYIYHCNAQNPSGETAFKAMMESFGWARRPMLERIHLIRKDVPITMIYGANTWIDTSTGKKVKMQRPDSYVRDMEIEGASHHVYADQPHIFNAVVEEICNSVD
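System: mouse ABHD4 enzyme, wild type / Medium: HEPES pH 7.0, NaCl, Pluronic buffer / Reagent: FP-Rh activity-based fluorescent probe / Control set: S159A mutant high control, sample median low control / Detection: fluorescence polarization with parallel and perpendicular emission, 525/598 nm / Schedule: 45 min + 60 min at 25 °C / Compound dosing: 8.92 µM, single dose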
TCR CD3 inh: inhibitors of human TCR-CD3 interaction, primary screen, biochemical, fluorescence, TAMRA-labeled TCR probe | inhibition, % at 9.4 µM | 360,000 compounds, 0.37% hits; in the data active = inhibition above about 19%;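 also: recombinant mutant TCR 2C K166C tagged with TAMRA read by polarization; 0% = receptor in buffer alone and 100% = receptor with positive control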
PRMT1 inh: PRMT1 methyltransferase inhibitors, primary screen, biochemical, fluorescence polarization; Protein arginine N-methyltransferase 1 (Homo sapiens), Q99873; 370,000 compounds, 1.3% hits; inhibition, % at 2.79 µM; recombinant PRMT1, activity-based probe fluorescence polarization;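 active = inhibition above about 21% made by adding two undisclosed values, limit read from the data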
HTRA1 inhibitor: HTRA1 serine protease inhibitors, primary screen, biochemical, fluorescence polarization, HTS | Q92743 | recombinant HTRA1, FP-rhodamine activity-based probe | AID 504803, 2011 | inhibition, % at 5.96 µM | 340,000 compounds, 0.5% hits; in the data active = inhibition above about 36%;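 also: 0% = enzyme with DMSO and 100% = wells lacking enzyme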
SIAE inh: human SIAE inhibitors, primary screen, biochemical, fluorescence polarization, FP-Rh probe, 1536-well HTS; inhibition, % at 9.66 µM; SIAE FP-Rh probe binding; 370,000 compounds, 0.69% hits; Sialate O-acetylesterase (Homo sapiens), Q9HAT2;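 active = inhibition above a cutoff: mean of compounds within the control limits plus 3 SD of those, cut at about 17% in these data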;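 also: 0% = plate median of compound wells and 100% = probe without SIAE protein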
ATG4B inh: ATG4B protease inhibitors, primary screen, biochemical, fluorescence, uHTS | Cysteine protease ATG4B (Homo sapiens), Q9Y4P1 | ATG4B cleavage of LC3-PLA2, NBD-HPC fluorescence, 1 h | inhibition, % at 8.33 µM | 340,000 compounds, 0.51% hits; in the data active = inhibition above about 40%
ATG4B confirm: ATG4B protease inhibitors, retest, confirmation, biochemical, fluorescence, single concentration; shares compounds with ATG4B inh; ATG4B protease fluorescent substrate cleavage assay; inhibition, % at 8.33 µM; 320 compounds, 92% hits; in the data active = inhibition above about 39%
PLA2 counter: PLA2 enzyme inhibition, counter-screen for ATG4B inhibitor project, biochemical, single concentration, uHTS hits; shares compounds with ATG4B inh; purified PLA2, NBD-C6-HPC fluorescence, 45 min; inhibition, % at 8.33 µM; 1,600 compounds, 66% hits; AID 588402, 2011; in the data active = inhibition above about 50%
Target sequence (P04054 whole entry, looked up): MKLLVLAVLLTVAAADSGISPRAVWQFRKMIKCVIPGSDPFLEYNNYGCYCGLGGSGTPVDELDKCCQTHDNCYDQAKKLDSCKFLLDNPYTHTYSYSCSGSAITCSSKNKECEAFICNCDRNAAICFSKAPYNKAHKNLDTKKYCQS
The depositor's hits bear a star; nt = no result shown.

SMILES | ABHD4 inh | TCR CD3 inh | PRMT1 inh | HTRA1 inhibitor | SIAE inh | ATG4B inh | PLA2 counter | others
O=C(NCc1cccc(F)c1)c1ccc(N2C(=O)Cn3c(cc4sccc43)C2=O)cc1 | -9 | -2 | 0 | -33 | -20 | 41* | 34
CC(C)CCOc1ccc(/C=C2\CCn3c2nc2cc(C(=O)O)ccc2c3=O)cc1 | -5 | 0 | 1 | 2 | -7 | 97* | 92*
COc1ccc(C)cc1S(=O)(=O)N(CC(=O)Nc1cccc([N+](=O)[O-])c1)c1ccc(C)c(C)c1 | 7 | 4 | 1 | -5 | -11 | 88* | 90*
O=C(NCc1cccc(Cl)c1)c1ccc(CS(=O)Cc2ccc(Cl)cc2)o1 (centres undefined) | -5 | 2 | 0 | -9 | -5 | 60* | 63*
CCOC(=O)N1CCN(C(=O)C[C@H]2C[C@@]3(C(=O)OC)C(=C[C@H](COCc4ccccc4)O[C@@H]3C)N(Cc3ccccc3)C2=O)CC1 | -3 | nt | -6 | nt | 2 | nt | nt
Cc1ccc(-c2ccc(/C=C3\C(=O)ON=C3c3ccccc3)o2)c([N+](=O)[O-])c1 | 22 | -9 | 5 | 9 | 3 | 63* | 23
COc1cccc(-c2nc(SCC(=O)Nc3nc(-c4ccccc4)c(C)s3)[nH]c(=O)c2C#N)c1 | -52 | 5 | 1 | -59 | -54 | 42* | 38 | ATG4B confirm=75*
O=C(O)c1cn(-c2ccc(F)cc2)c(=O)c2ccccc12 | 2 | 3 | -2 | 0 | 0 | -7 | nt
O=C(NCCc1ccccc1)OCc1cn(-c2cccc(C(F)(F)F)c2)nn1 | -7 | nt | -3 | nt | -7 | nt | nt
Cc1c(Cl)cccc1NC(=S)NCCc1ccc(F)cc1 | -3 | 2 | 1 | -8 | -1 | 71* | 77*
COc1ccc(CN2C(=O)c3ccccc3C(/C=N\OCc3ccc(F)cc3)C2=O)cc1 (centres undefined) | -8 | 1 | -3 | -16 | 4 | 60* | 75*
CC(=O)c1ccc(N2CCN(C(=O)CCCn3c(=S)[nH]c4cc5c(cc4c3=O)OCO5)CC2)cc1 | 3 | -4 | -2 | 3 | 0 | 45* | 61*
COC(=O)[C@]12C[C@H](CC(=O)N3CCCCC3)C(=O)N(Cc3cccc4ccccc34)C1=C[C@H](C(C)C)O[C@@H]2C1CC1 | 3 | nt | -7 | nt | 4 | nt | nt
N#C/C(=C\c1ccc(OCC(N)=O)cc1)c1ccccc1 | 1 | 2 | -1 | -5 | 3 | 45* | 53*
CCCC[C@H]1C2CC(OC(=O)Nc3ccccc3)C(C2)[C@H]2CCCCN21 (some centres undefined) | -5 | nt | 1 | nt | 1 | nt | nt
CCOC(=O)c1ccc(NC(=S)NCc2ccc(F)cc2)cc1 | -34 | -2 | 0 | -24 | -13 | 44* | 56*
Cn1c(SC/C=C/c2ccccc2)nnc1-c1cccnc1 | -5 | nt | -5 | nt | -11 | nt | nt
Cn1cc(CCC(=O)N2CCCC(CCC(=O)NCc3ccc(F)c(F)c3)C2)cn1 (centres undefined) | -3 | 3 | 0 | 5 | 3 | 42* | 47
COc1ccc(-c2[nH]nc3c2C(c2ccc(OC(=O)N4CCOCC4)cc2)C(C#N)=C(N)O3)cc1 (centres undefined) | 1 | 3 | 1 | nt | -1 | 42* | 44 | ATG4B confirm=76*
O=C(N/N=C/c1sc(=O)[nH]c1-[n+]1ccccc1)c1ccccc1[O-] | 9 | 3 | -1 | 7 | 8 | 14 | nt
COc1ccc2cc3cc(C(=O)N4CC(C)CC(C)C4)oc3nc2c1 (centres undefined) | nt | nt | nt | -59 | nt | 49* | 54*
Cc1cccc(Oc2ccc(NC(=O)c3ccccc3C(=O)O)cc2)c1C | -3 | 9 | 1 | -6 | 2 | 69* | 70*
CCCCCn1c(=O)c(C(=O)c2ccccc2)nc2ccccc21 | -8 | 7 | 2 | -7 | 0 | 7 | nt
O=c1c2ccccc2c(-c2ccc(O)cc2)nn1-c1cccc(C(F)(F)F)c1 | -66 | -5 | 5 | -66 | -31 | 60* | 72*
Cc1ccc(S(=O)(=O)Nc2ccc(-c3nnc(SCc4ccccc4Cl)o3)cc2)cc1 | -1 | -3 | -3 | -95 | -86 | 52* | 46
SMILES | ABHD4 inh | TCR CD3 inh | PRMT1 inh | HTRA1 inhibitor | SIAE inh | ATG4B inh | PLA2 counter | others
Cc1ccc(C(=O)N/C(=C\c2ccccc2)C(=O)NCC2CCCO2)cc1 (centres undefined) | -1 | -2 | 4 | -2 | -4 | -12 | nt
CC(C)(C)c1nc(SCC(=O)c2ccccc2)c2ccccc2n1 | -6 | -6 | 4 | -26 | -5 | 51* | 32 | ATG4B confirm=70*
COc1ccccc1CNC(=O)C1CCCN(S(=O)(=O)c2cccs2)C1 (centres undefined) | 3 | 3 | 4 | 4 | -9 | 6 | nt
COc1ccc(COc2cccc(C=O)c2)cc1 | 8 | 3 | -1 | -12 | -10 | 9 | nt
O=C(c1ccccc1F)N1CCN(c2ccccc2F)CC1 | -2 | 12 | -1 | 4 | -2 | -3 | nt
COCCCNC(=O)C[C@H]1C[C@@]2(C(=O)OC)C(=C[C@H](C3CCCC3)O[C@@H]2C)N(CCc2ccc(OC)c(OC)c2)C1=O | 1 | nt | 1 | nt | -1 | nt | nt
CCOC(=O)c1cc(-c2c(Cl)cccc2Cl)no1 | 10 | -7 | 5 | -8 | -6 | 50* | 47
O=C1Nc2ccccc2S/C1=C/NCc1ccccc1Cl | 1 | 0 | 20 | 2 | 13 | 55* | 61*
O=C(CCCN1C(=O)/C(=C\c2ccco2)SC1=S)Nc1ccc2ccccc2c1 | -18 | -10 | 4 | -21 | -1 | -11 | nt
Cc1ccc(-n2c(Cc3cccn3C)nnc2SCC(=O)N2CCc3ccccc32)cc1 | -11 | 5 | 3 | -17 | 1 | 52* | 48
O=[N+]([O-])c1ccc(N/N=C/c2cccnc2)cc1 | 6 | 2 | 3 | 1 | -7 | -4 | nt
O=C(NCc1cccc(C(F)(F)F)c1)N1CCN(S(=O)(=O)c2ccccc2F)CC1 | -4 | 7 | 0 | -12 | 6 | 51* | 46 | ATG4B confirm=61*
OCC1SC(O)C(O)C(O)C1O (centres undefined) | 1 | 5 | -7 | nt | 3 | nt | nt
